According to ChEMBL document CHEMBL1938299, “Quinolinone-based agonists of S1P₁: use of a N-scan SAR strategy to optimize in vitro and in vivo activity” (Bioorg Med Chem Lett, 2012):
pEC50: −log10 of the molar value. In brackets after ≈: the same amount, converted by molar mass.

Assays:
[1] = Intrinsic clearance in rat liver microsomes assessed per mg of protein after 30 mins; type: ADME, Microsome; conditions: read-out: CLH
Procedure, shortened: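 Test compound incubated with rat liver microsomes for 30 min. Percent turnover measured and used to estimate intrinsic clearance.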

[2] = biological target: T1, Sphingosine 1-phosphate receptor 3 (Homo sapiens, UniProt Q99500); assay: Agonist activity at human S1P3 receptor expressed in CHO-K1 cells co-expressing Gq/i5 G-protein assessed as calcium mobilization by FLIPR assay; type: functional, cell-based
T1 sequence (Q99500 whole entry): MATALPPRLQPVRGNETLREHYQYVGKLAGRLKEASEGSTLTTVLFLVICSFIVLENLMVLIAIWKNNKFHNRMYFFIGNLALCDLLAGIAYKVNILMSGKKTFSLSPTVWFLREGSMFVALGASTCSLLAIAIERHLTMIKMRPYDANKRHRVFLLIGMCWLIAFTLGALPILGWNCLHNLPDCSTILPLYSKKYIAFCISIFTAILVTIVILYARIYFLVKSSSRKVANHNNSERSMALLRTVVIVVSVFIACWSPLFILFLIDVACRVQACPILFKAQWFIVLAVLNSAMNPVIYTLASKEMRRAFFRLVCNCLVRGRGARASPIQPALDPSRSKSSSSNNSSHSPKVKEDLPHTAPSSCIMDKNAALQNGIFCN

[3] = biological target: T2, Sphingosine 1-phosphate receptor 1 (Homo sapiens, UniProt P21453); assay: Agonist activity at human S1P1 receptor expressed in human U2OS cells co-expressing eGFP assessed as receptor internalization into cytoplasm using Hoechst dye staining relative to 1-(4-(6-benzylbenzofuran-2-yl)-3- fluorobenzyl)azetidine-3-carboxylic acid; type: functional, cell-based
T2 sequence (P21453 whole entry): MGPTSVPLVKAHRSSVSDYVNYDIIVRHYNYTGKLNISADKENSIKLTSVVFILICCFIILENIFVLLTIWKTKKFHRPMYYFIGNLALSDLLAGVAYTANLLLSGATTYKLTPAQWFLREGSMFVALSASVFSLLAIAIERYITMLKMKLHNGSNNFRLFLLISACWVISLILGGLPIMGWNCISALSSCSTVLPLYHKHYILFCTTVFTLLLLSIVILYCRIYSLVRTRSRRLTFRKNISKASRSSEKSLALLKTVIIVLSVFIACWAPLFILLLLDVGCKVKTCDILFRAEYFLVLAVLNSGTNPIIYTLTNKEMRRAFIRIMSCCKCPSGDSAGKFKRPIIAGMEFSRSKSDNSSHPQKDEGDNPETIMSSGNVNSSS

[4] = biological target: T2, Sphingosine 1-phosphate receptor 1; assay: Agonist activity at human S1P1 receptor expressed in human U2OS cells co-expressing eGFP assessed as receptor internalization into cytoplasm using Hoechst dye staining; type: functional, cell-based
[5] = Apparent permeability of the compound in pig LLC-PK1 cells; type: ADME, cell-based, Sus scrofa
Procedure, shortened: (§1)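 LLC-PK1 porcine proximal tubule cell monolayers; apparent permeability (Papp) of test compound through the cells measured, along with efflux ratio.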

[6] = Solubility of the compound in phosphate-buffered saline at pH 7.4; type: physicochemical
Procedure, shortened: (§2)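 Compound solubility measured separately in 0.010 M aqueous HCl, in PBS at pH 7.4, and in simulated intestinal fluid.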

Rattus norvegicus [7] = assay: Immunosuppressive activity in Lewis rat assessed as reduction in circulating peripheral lymphocyte count at 3 mg/kg, po after 24 hrs relative to control; type: functional; parameters: scale not given: the % may be the effect or the level left
Procedure, shortened: (§3)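 Female Lewis rats (N = 5/group) given a single oral dose (0.30, 1.0 or 3.0 mg/kg) in 20% Captisol or HPBCD, 1% HPMC, 1% Pluronic F68, pH 2.0 with MSA. At 24 h, blood lymphocytes were counted as percent of vehicle control and total plasma compound measured. Significance by ANOVA/Dunnett's test versus vehicle.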

[8] = Plasma concentration in Lewis rat at 1 mg/kg, po after 24 hrs; type: ADME, organism-based; parameters: dose 1 mg/kg, route oral; procedure, shortened: as §3
Rattus norvegicus [9] = assay: Immunosuppressive activity in Lewis rat assessed as reduction in circulating peripheral lymphocyte count at 1 mg/kg, po after 24 hrs relative to control; type: functional; parameters: scale not given: the % may be the effect or the level left; procedure, shortened: as §3
[10] = Solubility of the compound in 0.010 M aqueous hydrogen chloride at pH 7.4; type: physicochemical; conditions: in the assay text read “hydrogen chloride” for “hydrogen chloride at pH 7.4”; procedure, shortened: as §2
[11] = Oral bioavailability in Sprague-Dawley rat at 3 mg/kg; type: ADME, organism-based; conditions: Sprague-Dawley, in vivo
Procedure, shortened: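 Bioavailability in male Sprague–Dawley rats (N = 3/group), calculated from AUC0–∞ values obtained after a 1 mg/kg iv dose (DMSO vehicle) and a 3 mg/kg po dose (20% Captisol, 1% HPMC, 1% pluronic F68, pH 2.0 with MSA).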

[12] = Efflux ratio of permeability in pig LLC-PK1 cells; type: ADME, cell-based, Sus scrofa; procedure, shortened: as §1
[13] = AUC (0 to 24 hrs) in Sprague-Dawley rat at 3 mg/kg, po; type: ADME, organism-based, Plasma; parameters: time < 24 hr, dose 3 mg/kg, route oral; conditions: Sprague-Dawley, plasma
[14] = Solubility of the compound in simulated intestinal fluid at pH 7.4; type: physicochemical; procedure, shortened: as §2
[15] = Plasma protein binding in rat; type: ADME, cell-free; conditions: read-out: PPB (converted)
Procedure, shortened: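 Rat plasma protein binding measured in vitro, with bound and free compound separated by ultracentrifugation; reported as percent bound.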

[16] = AUC (0 to 24 hrs) in Sprague-Dawley rat at 100 mg/kg, po; type: ADME, organism-based; parameters: time < 24 hr, dose 100 mg/kg, route oral; conditions: plasma
Rattus norvegicus [17] = assay: Immunosuppressive activity in po dosed Lewis rat assessed as reduction in circulating peripheral lymphocyte count after 24 hrs; type: functional, organism-based; procedure, shortened: as §3
[18] = biological target: T1, Sphingosine 1-phosphate receptor 3; assay: Agonist activity at human S1P3 receptor expressed in CHO-K1 cells co-expressing Gq/i5 G-protein assessed as calcium mobilization by FLIPR assay relative to S1P; type: functional, cell-based
Procedure, shortened: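 Ca2+ mobilization in CHO-K1 cells expressing hS1P3 and a chimeric Gq/i5 G-protein. Efficacy expressed as % relative to S1P; compounds not reaching >10% of control activity reported as greater than the highest concentration tested.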

[19] = Volume of distribution at steady state in Sprague-Dawley rat at 1 mg/kg, iv; type: ADME, organism-based; parameters: dose 1 mg/kg, route intravenous; conditions: in vivo, read-out: Vdss
Procedure, shortened: (§4)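 Single intravenous dose of 1 mg/kg in DMSO vehicle to male Sprague–Dawley rats (N = 3/group). Clearance, steady-state volume of distribution and half-life were determined from plasma levels.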

Rattus norvegicus [20] = assay: Ratio of AUC (0 to 24 hrs) at 100 mg/kg, po to AUC (0 to 24 hrs) at 3 mg/kg, po in Sprague-Dawley rat; type: ADME, organism-based; conditions: in vivo
Procedure, shortened: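 Male Sprague–Dawley rats (N = 3/group) each received a single oral dose of 3 or 100 mg/kg, in 20% Captisol, 1% HPMC, 1% Pluronic F68, adjusted to pH 2.0 with MSA.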

[21] = Half life in Sprague-Dawley rat at 1 mg/kg, iv; type: ADME, organism-based; parameters: dose 1 mg/kg, route intravenous; conditions: in vivo; procedure, shortened: as §4
[22] = Plasma concentration in Lewis rat at 3 mg/kg, po after 24 hrs; type: ADME, organism-based; parameters: dose 3 mg/kg, route oral; procedure, shortened: as §3
[23] = Clearance in Sprague-Dawley rat at 1 mg/kg, iv; type: ADME, organism-based; parameters: dose 1 mg/kg, route intravenous; conditions: Sprague-Dawley, in vivo; procedure, shortened: as §4
[24] = Plasma concentration in Lewis rat at 0.3 mg/kg, po after 24 hrs; type: ADME, organism-based; parameters: dose 0.3 mg/kg, route oral; procedure, shortened: as §3
Rattus norvegicus [25] = assay: Immunosuppressive activity in Lewis rat assessed as reduction in circulating peripheral lymphocyte count at 30 mg/kg, po after 24 hrs relative to control; type: functional; parameters: scale not given: the % may be the effect or the level left
[26] = Plasma concentration in Lewis rat at 30 mg/kg, po after 24 hrs; type: ADME, organism-based; parameters: dose 30 mg/kg, route oral

SMILES	microsomal CLint [1] [µL/min/mg]	pEC50 [2]	Efficacy [3] [%]	pEC50 [4]	Papp [5] [nm/s]	solubility [6] [µg/mL]	concentration at 24 h [8] [µg/mL]	Activity (Rattus norvegicus [9]) [%]	solubility [10] [µg/mL]	efflux ratio [12]	solubility [14] [µg/mL]	other results
Cn1cc(C(=O)Nc2cc(C(F)(F)F)c(-c3ccccc3)cn2)c(=O)c2ccccc21	< 14	< 5.60	59	5.96	< 10							
Cn1cc(C(=O)Nc2ccc(-c3ccccc3)c(C(F)(F)F)c2)c(=O)c2ccccc21	< 14	5.82	110	7.15	12	< 1	0.018	-3	1.3 (≈ 3.08 µM)	0.4	11 (≈ 26 µM)	Activity (Rattus norvegicus [7]): -51%; bioavailability [11]: 60%; AUC(0-t) at 24 h [13]: 1.2 µg·h/mL; fraction unbound [15]: 0.03; AUC(0-t) at 24 h [16]: 5.8 µg·h/mL; Activity (Rattus norvegicus [17]): Dose-dependent effect; Efficacy [18]: 92%; Vd [19]: 11 L/kg; Ratio AUC (Rattus norvegicus [20]): 4.7; half-life [21]: 15 h; concentration at 24 h [22]: 0.048 µg/mL; clearance [23]: 0.93 L/h/kg; concentration at 24 h [24]: 0.0055 µg/mL
Cn1nc(C(=O)Nc2ccc(-c3ccccc3)c(C(F)(F)F)c2)c(=O)c2ccccc21	< 14	< 5.60	130	7.39	23	1.6 (≈ 3.78 µM)	0.0097	6	< 1	1.2	12 (≈ 28.3 µM)	
CCCCCCCCc1ccc(CCC(N)(CO)CO)cc1			115									
Cn1cc(C(=O)Nc2ccc(-c3ccccn3)c(C(F)(F)F)n2)c(=O)c2cnccc21	< 14	< 5.60	130	6.68	150	3 (≈ 7.05 µM)	0.14	-32	> 200	1	5.8 (≈ 13.6 µM)	
Cn1cc(C(=O)Nc2ccc(-c3ccccn3)c(C(F)(F)F)c2)c(=O)c2cnccc21	15	< 5.60	100	6.70	160	< 1	0.15	-32	120 (≈ 283 µM)	1	6.7 (≈ 15.8 µM)	
Cn1cc(C(=O)Nc2ccc(-c3cccnc3)c(C(F)(F)F)c2)c(=O)c2ccccc21	18	< 5.60	110	6.51	180	< 1			23 (≈ 54.3 µM)	1.6	6.7 (≈ 15.8 µM)	
Cn1cc(C(=O)Nc2ccc(-c3ccccc3)c(C(F)(F)F)c2)c(=O)c2cccnc21	< 14	< 5.60	100	6.72	22	< 1			< 1	1.7	5.9 (≈ 13.9 µM)	
FC(F)(F)c1cccc(-c2noc(-c3cc(-c4ccccc4)c(C(F)(F)F)s3)n2)c1		< 4.60	86									Activity (Rattus norvegicus [25]): -66%; concentration at 24 h [26]: 1.1 µg/mL
Cn1cc(C(=O)Nc2ccc(-c3ccccc3)c(C(F)(F)F)c2)c(=O)c2ncccc21	< 14	< 5.60	86	5.39	160					1.4		
